Screens from PubChem.
A selection: hits, their analogues and other compounds. The true share with any hit is near 7.1%.
Fibroblast inh: blocks proliferation of human lung fibroblasts. AID 719. LL 47 human lung fibroblast viability, ATP luminescence; hits give low values. hit rate 1.1% among 85,000. viability, % at 10 µM;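 active means viability at or below 50% in the single dose screen; inactive means viability above 50%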;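 further: compound exposure lasted 72 h before the ATP readout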
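material = human LL 47 lung fibroblast cells | dosing = compounds added from tenfold dosing solution, 0.1% DMSO final | timing = overnight cell rest, 72 h compound treatment at 37 °C | measured by = CellTiter-Glo luminescence measuring cellular ATP | evaluation = % viability versus median cells-only luminescence | control set = cell-only wells, no compound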
H69AR growth 86K: growth inhibitors of human H69AR lung tumor cells; H69AR lung tumor viability, ATP luminescence, 72 h; hits give low values; viability, % at 10 µM; hit rate 6% among 85,000; AID 598;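 active means viability at or below 40%; inactive means viability above 40%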;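 further: multidrug resistant small cell line overexpressing MRP-1 efflux transporter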
Cav3 T inh: blocks human Cav3.2 T-type calcium channel; O95180; Cav3.2-expressing cells, Fluo-4 calcium fluorescence FDSS; hits give low values; B-score at 10 µM; hit rate 4% among 100,000; AID 449739;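 active means single-dose well whose peak fluorescence ratio is a statistical outlier from its plate by either plate-standardised score or position-corrected B-score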
Target sequence (O95180 whole entry, looked up): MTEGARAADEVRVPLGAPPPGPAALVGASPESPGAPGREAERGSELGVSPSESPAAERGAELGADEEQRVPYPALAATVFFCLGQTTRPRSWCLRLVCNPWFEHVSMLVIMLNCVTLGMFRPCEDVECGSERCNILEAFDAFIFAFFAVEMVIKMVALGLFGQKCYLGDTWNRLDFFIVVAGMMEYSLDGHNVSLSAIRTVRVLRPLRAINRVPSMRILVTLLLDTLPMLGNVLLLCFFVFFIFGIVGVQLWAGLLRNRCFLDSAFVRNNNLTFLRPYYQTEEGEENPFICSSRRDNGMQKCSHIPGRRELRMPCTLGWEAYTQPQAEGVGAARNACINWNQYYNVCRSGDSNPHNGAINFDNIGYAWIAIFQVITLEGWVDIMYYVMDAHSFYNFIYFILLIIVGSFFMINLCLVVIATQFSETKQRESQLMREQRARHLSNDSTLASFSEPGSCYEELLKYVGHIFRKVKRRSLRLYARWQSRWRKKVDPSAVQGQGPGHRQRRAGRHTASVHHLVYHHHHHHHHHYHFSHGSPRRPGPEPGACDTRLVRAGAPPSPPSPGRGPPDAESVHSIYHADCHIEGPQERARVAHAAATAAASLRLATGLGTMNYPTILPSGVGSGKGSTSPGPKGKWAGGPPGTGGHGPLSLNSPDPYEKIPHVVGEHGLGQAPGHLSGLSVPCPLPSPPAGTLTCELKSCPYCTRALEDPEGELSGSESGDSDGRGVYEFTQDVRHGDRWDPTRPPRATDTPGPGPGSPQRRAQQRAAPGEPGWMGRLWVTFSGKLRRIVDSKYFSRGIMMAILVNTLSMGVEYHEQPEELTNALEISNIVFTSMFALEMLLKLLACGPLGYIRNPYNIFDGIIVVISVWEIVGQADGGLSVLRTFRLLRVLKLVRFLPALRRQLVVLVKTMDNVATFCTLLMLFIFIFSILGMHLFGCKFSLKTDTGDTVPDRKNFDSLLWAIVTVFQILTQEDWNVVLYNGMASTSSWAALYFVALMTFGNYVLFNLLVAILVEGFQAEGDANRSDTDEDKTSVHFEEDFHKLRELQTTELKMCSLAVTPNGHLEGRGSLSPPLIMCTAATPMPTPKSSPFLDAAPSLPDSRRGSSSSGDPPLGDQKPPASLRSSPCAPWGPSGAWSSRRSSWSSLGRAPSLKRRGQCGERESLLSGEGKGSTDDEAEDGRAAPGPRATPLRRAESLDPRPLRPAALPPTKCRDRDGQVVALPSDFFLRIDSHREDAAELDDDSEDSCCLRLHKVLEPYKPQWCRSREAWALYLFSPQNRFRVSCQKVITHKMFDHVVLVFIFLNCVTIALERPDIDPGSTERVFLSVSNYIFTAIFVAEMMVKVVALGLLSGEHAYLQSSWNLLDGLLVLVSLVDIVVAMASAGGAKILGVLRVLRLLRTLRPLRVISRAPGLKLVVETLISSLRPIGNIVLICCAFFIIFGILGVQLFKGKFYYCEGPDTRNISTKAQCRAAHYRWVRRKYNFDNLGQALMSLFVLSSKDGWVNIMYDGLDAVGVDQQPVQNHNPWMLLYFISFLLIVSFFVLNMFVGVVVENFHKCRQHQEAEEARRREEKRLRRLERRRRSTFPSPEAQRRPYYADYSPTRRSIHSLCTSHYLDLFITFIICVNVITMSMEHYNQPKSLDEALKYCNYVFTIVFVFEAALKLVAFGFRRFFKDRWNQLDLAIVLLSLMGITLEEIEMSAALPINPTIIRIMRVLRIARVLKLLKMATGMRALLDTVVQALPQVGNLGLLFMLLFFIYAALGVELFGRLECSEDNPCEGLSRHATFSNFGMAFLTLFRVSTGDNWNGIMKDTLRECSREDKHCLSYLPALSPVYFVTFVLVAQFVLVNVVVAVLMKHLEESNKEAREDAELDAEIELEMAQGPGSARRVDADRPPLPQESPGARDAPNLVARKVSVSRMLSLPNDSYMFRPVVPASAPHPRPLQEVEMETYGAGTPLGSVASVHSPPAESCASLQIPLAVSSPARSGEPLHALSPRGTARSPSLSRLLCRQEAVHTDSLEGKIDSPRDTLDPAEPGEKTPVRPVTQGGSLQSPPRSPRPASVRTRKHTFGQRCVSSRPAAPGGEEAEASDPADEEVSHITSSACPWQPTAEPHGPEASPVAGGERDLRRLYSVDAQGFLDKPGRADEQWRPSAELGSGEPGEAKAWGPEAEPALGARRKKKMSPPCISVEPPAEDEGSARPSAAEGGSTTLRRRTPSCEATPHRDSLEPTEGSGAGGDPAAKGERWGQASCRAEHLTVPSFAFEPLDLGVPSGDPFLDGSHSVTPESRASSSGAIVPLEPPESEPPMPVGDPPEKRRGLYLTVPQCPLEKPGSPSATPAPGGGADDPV
HUVEC inhibit: blocks proliferation of human endothelial cells. HUVEC proliferation, CellTiter-Glo luminescence, 72 h; hits give low values. viability, % at 10 µM (by protocol). hit rate 1.1% among 86,000;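 active means viability at or below 30%; inactive means viability above 30%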
PTEN del growth: PTEN-deleted cell growth suppression; HCT116 PTEN-null viability, CellTiter-Glo, 60 h; hits give low values; viability, % at 10 µM; hit rate 1.2% among 140,000; AID 827;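 active means viability at or below a set limit, 4 SD under the median of all tested compounds, cut at about 3.7% in these data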;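 further: PTEN knockout HCT116 line with beta catenin targeted HCT116 as companion control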
HCT116 bCat-KO: beta-catenin-lacking colon tumor cell growth suppression | HCT116 beta-catenin knockout viability, CellTiter-Glo, 60 h; hits give low values | viability, % at 10 µM | hit rate 1.5% among 140,000 | AID 818;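 active means viability at or under a set limit, the compound median less 4 SD, cut at about 6% in these data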
Each line names hits and unclear results; the compound was inactive in the other large screens.

CCOC(=O)N1CCN(C(=O)Cn2ncc3c2-c2ccccc2OC3)CC1	none
COc1ccc(NC2=Nc3ccccc3N3C2=Nc2c(c(C)nn2-c2ccc(C)cc2)C3c2cccnc2)cc1 (centres undefined)	none
C/C(N)=C(/C#N)C(=O)CSc1nc(C2CCCCC2)n(-c2ccccc2)n1	Cav3 T inh -5.1
Cc1cc(NC(=O)CCS(=O)(=O)c2nc(-c3ccccc3)cc(C(F)(F)F)n2)no1	Fibroblast inh 5.6, H69AR growth 86K 0.7, HUVEC inhibit 24
COc1ccccc1C(=O)N1CCCC(c2nc(-c3cc(OC)c(OC)c(OC)c3)no2)C1 (centres undefined)	none
Cc1c(C(=O)Nc2cnccn2)oc2ccccc12	H69AR growth 86K 38
O=C(Nc1nc2c(s1)CCCC2)C1COc2ccccc2O1 (centres undefined)	Cav3 T inh -4.9
COc1ccc(-n2nnnc2SCC(=O)Nc2ccc3c(c2)OCCO3)cc1OC	H69AR growth 86K 21
C=CCn1c(C)cc(C(=O)COC(=O)c2ccc3c(c2)NC(=O)CS3)c1C	none (no result: Fibroblast inh, H69AR growth 86K, Cav3 T inh, HUVEC inhibit)
CC(=O)Nc1ccc2nc(-c3ccncc3)[nH]c2c1	none
CC(=O)Oc1cc2oc(=O)cc(C)c2cc1OC(C)=O	H69AR growth 86K 36.1
O=C(Nc1ccc(Cl)cc1)OCc1ccccn1	none
CCOC(=O)c1cn(-c2nc(-c3ccc(Cl)c(Cl)c3)cs2)c2c(F)c(N3CCOCC3)c(F)cc2c1=O	PTEN del growth 1.2, HCT116 bCat-KO 1.7 (no result: Fibroblast inh, H69AR growth 86K, Cav3 T inh, HUVEC inhibit)
CC1CN=C(N(Cc2ccccc2)C(=O)Nc2ccccc2)S1 (centres undefined)	Cav3 T inh -8.43
CCOc1ccc(-c2nn(-c3ccccc3)cc2/C=C2\SC(=S)N(C3CCS(=O)(=O)C3)C2=O)cc1 (centres undefined)	none
NC(CC(=O)O)c1ccc(Br)cc1 (centres undefined)	none (no result: Fibroblast inh, H69AR growth 86K, Cav3 T inh, HUVEC inhibit)
O=c1[nH]c2cc3c(cc2cc1C(c1nnnn1Cc1ccccc1)N1CCCCCC1)OCCO3 (centres undefined)	Fibroblast inh 29.8, H69AR growth 86K 2.1
CCSc1nnc(NC(=O)CCNS(=O)(=O)c2cc(Br)cnc2N)s1	H69AR growth 86K 39
O=C(c1cnn2c(C(F)(F)F)cc(-c3ccccc3)nc12)N1CCCc2ccccc21	H69AR growth 86K 36
COCCCNCCCOc1ccc(C(C)(C)c2ccccc2)cc1	none (no result: Fibroblast inh, H69AR growth 86K, Cav3 T inh, HUVEC inhibit)
COc1nc(OC)nc(Oc2ccc([N+](=O)[O-])cc2Cl)n1	none (no result: Fibroblast inh, H69AR growth 86K, Cav3 T inh, HUVEC inhibit)
CN(Cc1ccccc1)c1ccc(N2C(=O)CCCC2=O)cc1[N+](=O)[O-]	none (no result: Fibroblast inh, H69AR growth 86K, Cav3 T inh, HUVEC inhibit)
O=C1S/C(=C/c2ccc(N3CCOCC3)o2)C(=O)N1Cc1c(F)cccc1Cl	none
O=C(Nc1ccc2oc(-c3ccccc3)nc2c1)c1cccs1	H69AR growth 86K 39
Cc1[nH]c2ccccc2c1CCNC(=O)c1ccc2c(c1[N+](=O)[O-])C(=O)c1ccccc1C2=O	HCT116 bCat-KO 2.3 (no result: Fibroblast inh, H69AR growth 86K, Cav3 T inh, HUVEC inhibit)
O=C(NCc1ccco1)c1ccccc1NS(=O)(=O)c1ccc(Cl)s1	Cav3 T inh -7.4
CCNc1ccc(C(=O)OCC)cc1NC(=O)c1cccc(N(C)C)c1	H69AR growth 86K 22
Cc1nonc1NC(=O)CSc1nc2cc(Cl)ccc2c2c1CCCC2	none
Cc1ccc(-c2nnc(CSc3nnc(COc4ccccc4)n3-c3ccc(C)cc3)o2)cc1	Cav3 T inh -5.5
c1ccc(-c2nc(NCC3CCCO3)c3oc4ccccc4c3n2)cc1 (centres undefined)	none
CCOC(=O)c1cn(-c2ccc(F)c(F)c2F)c2c(F)c(F)c(F)cc2c1=O	none (no result: Fibroblast inh, H69AR growth 86K, HUVEC inhibit)
Cc1nc2oc(C(=O)c3ccc(Br)cc3)c(N)c2c2c1COC(C)(C)C2	none
Cn1cc(SCC(=O)Nc2nc3ccccc3s2)c2ccccc21	HUVEC inhibit 10
Cc1ccc(C(C(=O)NC2CCCC2)N(C(=O)CCC(=O)Nc2cc(C)on2)c2ccccc2)cc1 (centres undefined)	none
O=C(Nc1ccc2cn[nH]c2c1)c1ccccc1F	none (no result: Fibroblast inh, H69AR growth 86K, Cav3 T inh, HUVEC inhibit)
COc1ccc(/C=N/NC(=O)c2cc(-c3ccc(C)cc3C)nc3ccccc23)cc1COC(C)=O	none (no result: Fibroblast inh, H69AR growth 86K, Cav3 T inh, HUVEC inhibit)
Cc1ccc(-c2cc(-c3ccccc3Cl)[nH]n2)c(O)c1	H69AR growth 86K 1.9
